In ChEMBL document CHEMBL1142429, “Identification of ACE pharmacophore in the phosphonopeptide metabolite K-26” (Bioorg Med Chem Lett, 2008):

Assay: Inhibition of ACE
In short: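 Enzyme source: rabbit lung acetone powder, extracted by soaking in 100 mM borate buffer, then ultracentrifuged. Extract preincubated 5 min with a range of inhibitor concentrations. Reaction started with a 1 mM solution of chromogenic substrate FAPGG. Initial hydrolysis rate followed continuously as absorbance change at 340 nm over time. IC50 from triplicate measurements fitted to a sigmoidal dose-response curve. Captopril run in parallel as benchmark.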

Compound | IC50 [µM]
CC[C@@H](C)[C@H](N)C(=O)N[C@@H](Cc1ccc(O)cc1)C(=O)N[C@@H](Cc1ccc(O)cc1)C(=O)O | 236
CC[C@@H](C)[C@H](N)C(=O)N[C@@H](Cc1ccc(O)cc1)C(=O)N[C@H](Cc1ccc(O)cc1)C(=O)O | > 1000
CC[C@@H](C)[C@H](NC(C)=O)C(=O)N[C@@H](Cc1ccc(O)cc1)C(=O)N[C@@H](Cc1ccc(O)cc1)C(=O)O | 21
CC[C@@H](C)[C@H](N)C(=O)N[C@@H](Cc1ccc(O)cc1)C(=O)N[C@@H](Cc1ccc(O)cc1)P(=O)(O)O | 0.234
CC[C@@H](C)[C@H](NC(C)=O)C(=O)N[C@@H](Cc1ccc(O)cc1)C(=O)N[C@H](Cc1ccc(O)cc1)C(=O)O | 2000
CCOP(=O)(OCC)[C@H](Cc1ccc(O)cc1)NC(=O)[C@H](Cc1ccc(O)cc1)NC(=O)[C@@H](NC(C)=O)[C@H](C)CC | 383
CC[C@@H](C)[C@H](NC(C)=O)C(=O)N[C@@H](Cc1ccc(O)cc1)C(=O)N[C@H](Cc1ccc(O)cc1)P(=O)(O)O | 0.139
CC[C@@H](C)[C@H](NC(C)=O)C(=O)N[C@@H](Cc1ccc(O)cc1)C(=O)N[C@@H](Cc1ccc(O)cc1)P(=O)(O)O | 0.0144
CC[C@@H](C)[C@H](N)C(=O)N[C@@H](Cc1ccc(O)cc1)C(=O)N[C@H](Cc1ccc(O)cc1)P(=O)(O)O | 54.6
C[C@H](CS)C(=O)N1CCC[C@H]1C(=O)O [CAPTOPRIL] | 0.0077
